The source of these data is ChEMBL document CHEMBL1126768, “A mechanism-based inactivation study of neutral endopeptidase 24.11” (J Med Chem, 1993).

The structures appear in SMILES notation.

Test [1] in a line: Partition ratio expressed as ratio of catalytic constant to that of inactivation constant for (NEP). An outline of the steps:
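Partition ratio was found by titration. NEP at 0.5 μM in 50 mM HEPES pH 7.4 was mixed with inactivator at inactivator/NEP molar ratios from 1 up to 2600 or 6000, then stirred gently at 4 °C for 16 h. Aliquots were diluted 1:100 into DAGNPG assay solution and residual activity was measured fluorometrically. Controls lacked inactivator.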

Test [2] deals with Neprilysin (Homo sapiens) (UniProt P08473).
Test [3] has as its target T1, Angiotensin-converting enzyme (Rattus norvegicus) (UniProt P47820).
T1 sequence (whole entry): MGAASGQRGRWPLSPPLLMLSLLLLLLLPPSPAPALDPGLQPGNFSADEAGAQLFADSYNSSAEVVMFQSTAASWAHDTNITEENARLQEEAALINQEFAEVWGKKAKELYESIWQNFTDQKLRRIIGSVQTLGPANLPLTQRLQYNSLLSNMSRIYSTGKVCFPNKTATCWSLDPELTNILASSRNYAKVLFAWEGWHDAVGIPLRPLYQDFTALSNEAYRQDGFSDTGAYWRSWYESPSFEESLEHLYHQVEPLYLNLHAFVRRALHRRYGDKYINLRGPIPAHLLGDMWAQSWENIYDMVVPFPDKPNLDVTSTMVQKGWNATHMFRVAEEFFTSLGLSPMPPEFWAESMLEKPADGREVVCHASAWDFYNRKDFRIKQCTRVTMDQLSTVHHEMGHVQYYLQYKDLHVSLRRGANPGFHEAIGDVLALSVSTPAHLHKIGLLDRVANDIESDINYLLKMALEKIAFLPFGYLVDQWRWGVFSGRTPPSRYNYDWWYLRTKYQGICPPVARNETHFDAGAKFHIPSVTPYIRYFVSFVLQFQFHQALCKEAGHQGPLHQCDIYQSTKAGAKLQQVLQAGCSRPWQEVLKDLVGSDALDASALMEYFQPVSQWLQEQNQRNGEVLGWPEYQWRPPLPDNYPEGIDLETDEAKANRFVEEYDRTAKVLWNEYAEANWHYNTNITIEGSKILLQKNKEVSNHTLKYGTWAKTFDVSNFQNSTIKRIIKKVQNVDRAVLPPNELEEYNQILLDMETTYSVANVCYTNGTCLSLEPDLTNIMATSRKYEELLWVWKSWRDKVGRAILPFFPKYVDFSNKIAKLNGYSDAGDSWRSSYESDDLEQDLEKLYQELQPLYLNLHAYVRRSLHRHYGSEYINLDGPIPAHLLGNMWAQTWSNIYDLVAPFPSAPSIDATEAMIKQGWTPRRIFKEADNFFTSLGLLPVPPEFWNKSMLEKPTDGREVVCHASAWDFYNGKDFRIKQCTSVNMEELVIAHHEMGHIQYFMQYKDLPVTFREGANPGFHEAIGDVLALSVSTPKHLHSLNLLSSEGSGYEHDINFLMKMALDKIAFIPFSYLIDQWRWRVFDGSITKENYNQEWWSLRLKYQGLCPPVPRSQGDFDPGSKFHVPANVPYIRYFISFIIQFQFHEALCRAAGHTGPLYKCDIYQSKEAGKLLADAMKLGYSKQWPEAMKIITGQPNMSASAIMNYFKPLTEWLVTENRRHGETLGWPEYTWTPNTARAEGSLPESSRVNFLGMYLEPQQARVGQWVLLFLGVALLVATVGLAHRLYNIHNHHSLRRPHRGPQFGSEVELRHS
Nature of the test: Inactivation constant for angiotensin converting enzyme (ACE).

In test [4] the target is Neprilysin (Homo sapiens) (UniProt P08473). Put plainly: Inactivation constant for Neutral endopeptidase (NEP). In outline:
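Recombinant human NEP from CHO cells (>99% pure), 0.5 μM in 50 mM HEPES pH 7.4 with 10% p-dioxane, incubated at 25 °C with inactivator at 0.5–7.5 μM final. Aliquots diluted 1:100 into DAGNPG assay solution (50 mM Tris pH 7.4, 37 °C), fluorescence read at ex 342/em 562 nm. Pseudo-first-order kobs plotted double-reciprocally against inactivator concentration to give kinact and Km.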

Test [5] has as its target Angiotensin-converting enzyme (Homo sapiens) (UniProt P12821). Nature of the test: Partition ratio expressed as ratio of catalytic constant to that of inactivation constant for angiotensin converting enzyme (ACE).

Chain of Neprilysin (Homo sapiens) (P08473 whole entry): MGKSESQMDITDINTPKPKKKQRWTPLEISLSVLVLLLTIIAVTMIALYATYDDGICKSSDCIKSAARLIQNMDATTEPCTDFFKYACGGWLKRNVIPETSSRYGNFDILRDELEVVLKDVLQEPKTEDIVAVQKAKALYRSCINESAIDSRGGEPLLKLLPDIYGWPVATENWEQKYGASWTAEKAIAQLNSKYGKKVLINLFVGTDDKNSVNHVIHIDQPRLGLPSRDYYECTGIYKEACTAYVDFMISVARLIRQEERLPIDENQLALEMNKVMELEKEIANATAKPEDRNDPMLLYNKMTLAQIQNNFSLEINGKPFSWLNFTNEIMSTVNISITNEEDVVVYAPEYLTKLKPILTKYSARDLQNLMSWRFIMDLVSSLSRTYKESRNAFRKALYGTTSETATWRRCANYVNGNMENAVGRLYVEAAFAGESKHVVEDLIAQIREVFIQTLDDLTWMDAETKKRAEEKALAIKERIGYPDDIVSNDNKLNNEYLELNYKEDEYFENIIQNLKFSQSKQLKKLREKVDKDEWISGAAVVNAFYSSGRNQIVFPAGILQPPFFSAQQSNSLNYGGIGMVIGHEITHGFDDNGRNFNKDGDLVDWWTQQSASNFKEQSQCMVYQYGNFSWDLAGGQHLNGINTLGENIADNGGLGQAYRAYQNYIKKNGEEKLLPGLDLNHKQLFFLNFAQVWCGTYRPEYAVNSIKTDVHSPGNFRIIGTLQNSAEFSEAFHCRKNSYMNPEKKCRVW
Chain of Angiotensin-converting enzyme (Homo sapiens) (P12821 whole entry): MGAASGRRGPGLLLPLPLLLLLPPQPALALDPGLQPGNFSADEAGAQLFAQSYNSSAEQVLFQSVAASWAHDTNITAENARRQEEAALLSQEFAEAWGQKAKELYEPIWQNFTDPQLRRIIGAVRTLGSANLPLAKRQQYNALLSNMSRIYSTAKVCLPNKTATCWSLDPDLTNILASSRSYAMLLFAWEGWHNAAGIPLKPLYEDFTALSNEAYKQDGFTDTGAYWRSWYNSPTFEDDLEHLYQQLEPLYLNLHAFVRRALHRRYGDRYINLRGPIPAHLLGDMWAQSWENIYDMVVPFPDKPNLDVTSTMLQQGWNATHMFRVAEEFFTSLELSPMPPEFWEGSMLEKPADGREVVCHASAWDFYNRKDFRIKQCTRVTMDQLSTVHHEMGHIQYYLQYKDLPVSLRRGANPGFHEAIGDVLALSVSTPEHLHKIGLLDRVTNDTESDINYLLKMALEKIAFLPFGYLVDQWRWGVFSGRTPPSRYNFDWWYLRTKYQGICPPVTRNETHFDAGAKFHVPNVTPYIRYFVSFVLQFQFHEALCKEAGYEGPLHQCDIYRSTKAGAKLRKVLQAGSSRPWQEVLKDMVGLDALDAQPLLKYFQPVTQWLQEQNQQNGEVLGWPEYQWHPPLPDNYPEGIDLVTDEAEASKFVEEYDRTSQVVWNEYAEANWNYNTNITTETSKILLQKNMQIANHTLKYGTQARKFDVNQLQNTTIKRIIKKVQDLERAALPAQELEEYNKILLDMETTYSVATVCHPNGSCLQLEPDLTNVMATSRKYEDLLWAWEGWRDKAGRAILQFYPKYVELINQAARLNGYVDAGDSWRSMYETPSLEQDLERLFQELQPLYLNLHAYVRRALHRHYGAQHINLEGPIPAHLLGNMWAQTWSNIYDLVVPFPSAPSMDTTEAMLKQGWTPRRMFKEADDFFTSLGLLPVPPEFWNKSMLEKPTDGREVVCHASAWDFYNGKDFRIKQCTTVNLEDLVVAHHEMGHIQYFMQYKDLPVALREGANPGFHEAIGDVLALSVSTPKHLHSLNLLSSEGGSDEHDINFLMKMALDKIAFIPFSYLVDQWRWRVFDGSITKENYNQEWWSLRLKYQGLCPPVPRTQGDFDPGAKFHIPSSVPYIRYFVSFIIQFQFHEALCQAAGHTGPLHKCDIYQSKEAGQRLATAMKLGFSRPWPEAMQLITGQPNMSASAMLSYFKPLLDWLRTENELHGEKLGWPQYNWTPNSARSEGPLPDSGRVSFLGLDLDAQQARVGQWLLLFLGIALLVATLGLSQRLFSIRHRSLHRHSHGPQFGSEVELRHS

Broadly, the kinact is the rate constant of inactivation at saturating inhibitor. For `N#CCC(=O)CC(Cc1ccccc1)C(=O)NC(Cc1ccccc1)C(=O)O` (stereo unspecified), the K cat/Kinact in test [1] was 1340. Further, in test [2], the kinact amounted to 0.071 min⁻¹.

For `N#CCC(=O)NC(Cc1ccccc1)C(=O)NC(Cc1ccccc1)C(=O)O` (stereo unspecified), the kinact came to 0.08 min⁻¹ in test [3] and 0.022 min⁻¹ in test [4]. Besides, the figures for the K cat/Kinact in test [1] and in test [5] were 4700 and 8300, respectively.
